Activity calls are given as the source filed them. No cut-off for these calls is given here.

Assay [1] in a line: Inhibition of calf DNA polymerase alpha assessed as inhibition of incorporation of dTTP into poly(dA)/oligo(dT)18 after 60 mins. Details: species or system Bos taurus. In short, it runs like this:
(§1)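 Compound in DMSO was sonicated for 30 s, then held with enzyme (0.05 units final) at 0 °C for 10 min in 50 mM Tris-HCl pH 7.5, 1 mM DTT, 50% glycerol, 0.1 mM EDTA. The mixture was added to the standard reaction mix with poly(dA)/oligo(dT)18 (A/T = 2/1) and dTTP, 37 °C, 60 min. Activity was relative to no-inhibitor control; mean ± SE, three independent experiments.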

For assay [2], the target named is T1, DNA polymerase delta catalytic subunit (Homo sapiens, UniProt P28340).
T1 sequence (P28340 whole entry): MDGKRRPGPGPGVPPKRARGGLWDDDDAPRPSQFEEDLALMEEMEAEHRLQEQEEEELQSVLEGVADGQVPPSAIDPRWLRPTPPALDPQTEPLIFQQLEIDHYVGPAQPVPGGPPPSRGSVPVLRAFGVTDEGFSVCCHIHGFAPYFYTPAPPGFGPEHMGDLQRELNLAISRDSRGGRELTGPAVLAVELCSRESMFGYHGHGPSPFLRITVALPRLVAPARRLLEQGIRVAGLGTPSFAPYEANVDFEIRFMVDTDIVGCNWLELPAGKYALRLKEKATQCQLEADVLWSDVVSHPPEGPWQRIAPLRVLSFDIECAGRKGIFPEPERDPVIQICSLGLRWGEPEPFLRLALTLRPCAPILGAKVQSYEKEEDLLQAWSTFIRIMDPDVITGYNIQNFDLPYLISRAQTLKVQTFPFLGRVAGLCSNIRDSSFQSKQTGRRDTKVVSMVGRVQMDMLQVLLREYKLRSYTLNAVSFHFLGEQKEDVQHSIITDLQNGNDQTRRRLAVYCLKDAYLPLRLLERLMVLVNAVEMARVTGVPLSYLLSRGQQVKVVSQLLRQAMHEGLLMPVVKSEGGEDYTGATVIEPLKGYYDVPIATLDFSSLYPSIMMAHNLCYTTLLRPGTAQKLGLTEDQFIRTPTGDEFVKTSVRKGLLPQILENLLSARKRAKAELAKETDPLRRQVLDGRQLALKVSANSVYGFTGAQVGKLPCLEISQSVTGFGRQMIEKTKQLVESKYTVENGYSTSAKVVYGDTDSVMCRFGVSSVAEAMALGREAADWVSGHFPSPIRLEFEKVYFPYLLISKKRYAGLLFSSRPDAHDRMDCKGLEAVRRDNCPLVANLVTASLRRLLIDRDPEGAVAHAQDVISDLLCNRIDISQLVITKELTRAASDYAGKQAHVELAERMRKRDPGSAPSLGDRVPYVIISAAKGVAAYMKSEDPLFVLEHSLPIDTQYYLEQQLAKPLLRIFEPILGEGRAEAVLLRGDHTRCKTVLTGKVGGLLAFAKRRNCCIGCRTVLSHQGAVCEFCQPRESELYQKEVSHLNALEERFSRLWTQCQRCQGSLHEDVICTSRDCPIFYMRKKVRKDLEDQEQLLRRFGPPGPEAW
Nature of the assay: Inhibition of human DNA polymerase delta assessed as inhibition of incorporation of dTTP into poly(dA)/oligo(dT)18 after 60 mins. In short, it runs like this:
as §1

The target of assay [3] is DNA polymerase beta (Rattus norvegicus, UniProt P06766). In words: Inhibition of rat DNA polymerase beta expressed in Escherichia coli JMpbeta5 assessed as inhibition of incorporation of dTTP into poly(dA)/oligo(dT)18 after 60 mins. The gist of the method:
as §1

Assay [4] has as its target T2, DNA polymerase lambda (Homo sapiens, UniProt Q9UGP5).
T2 sequence (Q9UGP5 whole entry): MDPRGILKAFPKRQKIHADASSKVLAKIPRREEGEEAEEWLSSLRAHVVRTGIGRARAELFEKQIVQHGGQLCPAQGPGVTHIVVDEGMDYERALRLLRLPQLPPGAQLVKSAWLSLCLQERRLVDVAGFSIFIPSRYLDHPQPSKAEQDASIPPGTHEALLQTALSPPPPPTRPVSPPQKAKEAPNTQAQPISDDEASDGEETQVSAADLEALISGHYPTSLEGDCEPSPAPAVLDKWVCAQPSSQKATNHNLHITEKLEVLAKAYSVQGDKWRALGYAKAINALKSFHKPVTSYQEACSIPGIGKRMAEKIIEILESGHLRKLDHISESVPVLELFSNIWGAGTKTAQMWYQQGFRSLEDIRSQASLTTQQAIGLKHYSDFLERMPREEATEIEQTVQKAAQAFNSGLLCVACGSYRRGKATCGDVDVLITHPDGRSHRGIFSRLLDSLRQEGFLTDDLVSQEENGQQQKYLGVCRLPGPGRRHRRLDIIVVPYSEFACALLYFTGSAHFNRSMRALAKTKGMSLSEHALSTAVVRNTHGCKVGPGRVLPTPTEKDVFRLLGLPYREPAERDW
Nature of the assay: Inhibition of human recombinant His-tagged DNA polymerase lambda expressed in Escherichia coli assessed as inhibition of incorporation of dTTP into poly(dA)/oligo(dT)18 after 60 mins. The gist of the method:
as §1

Assay [5] deals with DNA-directed DNA/RNA polymerase mu (Homo sapiens, UniProt Q9NP87). Nature of the assay: Inhibition of human His-tagged recombinant DNA polymerase mu expressed in Escherichia coli BL21 assessed as inhibition of incorporation of dTTP into poly(dA)/oligo(dT)18 after 60 mins. In short, it runs like this:
as §1

A short description of assay [6]: Inhibition of Escherichia coli polymerase DNA polymerase 1 klenow fragment assessed as inhibition of incorporation of dTTP into poly(dA)/oligo(dT)18 after 60 mins. In short, it runs like this:
as §1

The test system of assay [7] is Escherichia coli. In words: Inhibition of Escherichia coli polymerase DNA polymerase 1 Klenow fragment assessed as inhibition of incorporation of dTTP into activated DNA primer after 60 mins.

Chain of DNA-directed DNA/RNA polymerase mu (Q9NP87 whole entry): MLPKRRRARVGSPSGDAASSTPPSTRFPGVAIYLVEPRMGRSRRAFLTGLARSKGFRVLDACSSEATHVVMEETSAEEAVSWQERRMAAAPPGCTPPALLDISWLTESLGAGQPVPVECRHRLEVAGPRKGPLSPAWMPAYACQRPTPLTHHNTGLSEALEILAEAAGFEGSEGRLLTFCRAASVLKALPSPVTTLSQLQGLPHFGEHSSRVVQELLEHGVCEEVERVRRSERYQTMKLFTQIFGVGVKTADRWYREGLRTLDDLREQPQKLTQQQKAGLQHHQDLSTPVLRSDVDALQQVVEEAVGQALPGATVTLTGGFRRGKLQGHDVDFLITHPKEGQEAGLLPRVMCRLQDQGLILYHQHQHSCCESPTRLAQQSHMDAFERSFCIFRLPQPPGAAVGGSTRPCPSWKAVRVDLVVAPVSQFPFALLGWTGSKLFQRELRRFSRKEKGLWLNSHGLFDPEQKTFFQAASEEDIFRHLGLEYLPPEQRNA

In the case of `Cc1cc(O)cc(O)c1C(=O)O[C@H]1[C@@H]2COC(/C=C/CO)=CC2=CC(=O)[C@@]1(C)O` [PINOPHILIN B], the half-maximal inhibitory concentration (IC50) in assay [1] is 89.5 µM; in assay [2] it was 96.4 µM; in assay [3] it was greater than 200 µM; in assay [4], greater than 200 µM; in assay [5] it was greater than 200 µM; in assay [6], greater than 200 µM. Besides, the inhibition result in assay [7] is “inactive”.

Turning to `C/C=C/C1=CC2=CC(=O)[C@@](C)(O)[C@@H](OC(=O)c3c(C)cc(O)cc3O)[C@@H]2CO1`, the IC50 is 63.2 µM in assay [1]; 68 µM in assay [2]; greater than 200 µM in assay [3]; greater than 200 µM in assay [4]; greater than 200 µM in assay [5]; greater than 200 µM in assay [6]. Besides, the inhibition entry in assay [7] was “inactive”.

Turning to `C/C=C/C1=CC2=CC(=O)[C@@](C)(OC(=O)c3c(C)cc(O)cc3O)[C@@H](O)[C@@H]2CO1` [PINOPHILIN A], the IC50 in assay [1] is 49.1 µM; in assay [2] it was 54.5 µM; in assay [3], greater than 200 µM; in assay [4], greater than 200 µM; in assay [5], greater than 200 µM; in assay [6], greater than 200 µM. Also, the inhibition result in assay [7] was “inactive”.

Values taken from ChEMBL document CHEMBL2010709, “Pinophilins A and B, inhibitors of mammalian A-, B-, and Y-family DNA polymerases and human cancer cell proliferation” (J Nat Prod, 2012).
